Assay results reported in ChEMBL document CHEMBL1287642, “Synthesis, antiviral activity and cytotoxicity evaluation of Schiff bases of some 2-phenyl quinazoline-4(3)H-ones” (Eur J Med Chem, 2010).
Values after ≈ are worked out from the molar mass of the structure shown.

What was measured:
Human respirovirus 3 = experiment: Antiviral activity against Para influenza-3 virus infected in african green monkey Vero cells assessed as protection against virus-induced cytopathogenicity after 2 days; format: functional, organism-based; conditions: Human respirovirus 3, Vero, 48 h
Sindbis virus = experiment: Antiviral activity against Sindbis virus infected in african green monkey Vero cells assessed as protection against virus-induced cytopathogenicity after 2 days; format: functional, organism-based; conditions: 48 h
Influenza A virus [1] = experiment: Antiviral activity against Influenza A virus H3N2 infected in MDCK cells assessed as cell viability at 100 ug/ml after 2 days by MTS assay; format: functional, organism-based
[2] = system: Feline infectious peritonitis virus; experiment: Antiviral activity against Feline coronavirus FIPV infected in cat CRFK cells assessed as protection against virus-induced cytopathogenicity after 2 days by MTS assay; format: functional, cell-based; conditions: Alphacoronavirus 1, CRFK, 48 h
Human alphaherpesvirus 1 [3] = experiment: Antiviral activity against Herpes simplex virus-1 KOS infected in human HEL cells assessed as protection against virus-induced cytopathogenicity after 2 days; format: functional, organism-based; conditions: Human alphaherpesvirus 1, KOS, 48 h
Influenza A virus [4] = experiment: Antiviral activity against influenza A virus H1N1 infected in MDCK cells assessed as protection against virus-induced cytopathogenicity at 100 ug/ml after 2 days; format: functional, organism-based
Method in brief: (§1)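 Infected MDCK cells were treated. […] N.A. means not active at the highest concentration tested or at a subtoxic concentration.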

Influenza A virus [5] = experiment: Antiviral activity against influenza A virus H1N1 infected in MDCK cells assessed as cell viability at 100 ug/ml after 2 days by MTS assay; format: functional, organism-based
Coxsackievirus B4 [6] = experiment: Antiviral activity against Coxsackie virus B4 infected in african green monkey Vero cells assessed as protection against virus-induced cytopathogenicity after 2 days; format: functional, organism-based; conditions: Enterovirus B, 48 h
Human alphaherpesvirus 2 = experiment: Antiviral activity against Herpes simplex virus-2 G infected in human HEL cells assessed as protection against virus-induced cytopathogenicity after 2 days; format: functional, organism-based; conditions: Human alphaherpesvirus 2, strain G, 48 h
[7] = Cytotoxicity against human HeLa cells assessed as minimum concentration required to cause microscopically detectable alteration after 2 days; format: cell-based; conditions: read-out: Activity
[8] = Cytotoxicity against cat CRFK cells by MTS assay; format: cell-based, Felis catus
Method in brief: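 In uninfected CRFK cells, the 50% cytotoxic concentration was derived from cell viability measured by the colorimetric formazan-based MTS assay.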

Influenza B virus [9] = experiment: Antiviral activity against influenza B virus infected in MDCK cells assessed as protection against virus-induced cytopathogenicity at 100 ug/ml after 2 days; format: functional, organism-based; method in brief: as §1
Felid alphaherpesvirus 1 = experiment: Antiviral activity against Feline herpes virus infected in cat CRFK cells assessed as protection against virus-induced cytopathogenicity after 2 days by MTS assay; format: functional, organism-based; conditions: Felid alphaherpesvirus 1, CRFK, 48 h
Influenza A virus [10] = experiment: Antiviral activity against Influenza A virus H3N2 infected in MDCK cells assessed as protection against virus-induced cytopathogenicity at 100 ug/ml after 2 days; format: functional, organism-based; method in brief: as §1
Influenza B virus [11] = experiment: Antiviral activity against influenza B virus infected in MDCK cells assessed as cell viability at 100 ug/ml after 2 days by MTS assay; format: functional, organism-based
Human alphaherpesvirus 1 [12] = experiment: Antiviral activity against acyclovir-resistant TK deficient Herpes simplex virus-1 KOS infected in human HEL cells assessed as protection against virus-induced cytopathogenicity after 2 days; format: functional, organism-based; conditions: Human alphaherpesvirus 1, KOS, 48 h
Coxsackievirus B4 [13] = experiment: Antiviral activity against Coxsackie virus B4 infected in human HeLa cells assessed as protection against virus-induced cytopathogenicity after 2 days; format: functional, organism-based; conditions: Enterovirus B, 48 h
[14] = Cytotoxicity against human HEL cells assessed as minimum concentration required to cause microscopically detectable alteration after 2 days; format: cell-based; conditions: read-out: Activity
[15] = system: Mammalian orthoreovirus 1; experiment: Antiviral activity against Reovirus-1 infected in african green monkey Vero cells assessed as protection against virus-induced cytopathogenicity after 2 days; format: functional, organism-based; conditions: Mammalian orthoreovirus 1, Vero, 48 h
[16] = system: Vesicular stomatitis virus; experiment: Antiviral activity against Vesicular stomatitis virus infected in human HeLa cells assessed as protection against virus-induced cytopathogenicity after 2 days; format: functional, organism-based; conditions: 48 h
[17] = system: Respiratory syncytial virus; experiment: Antiviral activity against Respiratory syncytial virus infected in human HeLa cells assessed as protection against virus-induced cytopathogenicity after 2 days; format: functional, organism-based; conditions: 48 h
[18] = Cytotoxicity against MDCK cells assessed as minimum concentration required to cause microscopically detectable alteration after 2 days; format: cell-based, Canis lupus familiaris; conditions: dog, read-out: Activity
Punta Toro virus = experiment: Antiviral activity against Punta Toro virus infected in african green monkey Vero cells assessed as protection against virus-induced cytopathogenicity after 2 days; format: functional, organism-based; conditions: 48 h
[19] = system: Vesicular stomatitis virus; experiment: Antiviral activity against Vesicular stomatitis virus infected in human HEL cells assessed as protection against virus-induced cytopathogenicity after 2 days; format: functional, organism-based; conditions: 48 h
MDCK = experiment: Cytotoxicity against MDCK cells by MTS assay; format: cell-based, Canis lupus familiaris; conditions: dog, mdck
Method in brief: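 In Madin Darby canine kidney cells, the 50% cytotoxic concentration was derived from cell viability measured by the colorimetric formazan-based MTS assay.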

[20] = Cytotoxicity against african green monkey Vero cells assessed as minimum concentration required to cause microscopically detectable alteration after 2 days; format: cell-based; conditions: chlorocebus sabaeus, read-out: Activity

Row | SMILES | EC50 (Human respirovirus 3) [µg/mL] | EC50 (Sindbis virus) [µg/mL] | EC50 (Influenza A virus [1]) | EC50 [2] [µg/mL] | EC50 (Human alphaherpesvirus 1 [3]) [µg/mL] | EC50 (Influenza A virus [4]) | EC50 (Influenza A virus [5]) | EC50 (Coxsackievirus B4 [6]) [µg/mL] | EC50 (Human alphaherpesvirus 2) [µg/mL] | MCC at 48 h [7] [µg/mL] | EC50 (Influenza B virus [9]) | EC50 (Felid alphaherpesvirus 1) [µg/mL] | EC50 (Influenza A virus [10]) | EC50 (Influenza B virus [11]) | EC50 (Human alphaherpesvirus 1 [12]) [µg/mL] | MCC at 48 h [14] [µg/mL] | EC50 [15] [µg/mL] | EC50 [16] [µg/mL] | EC50 [19] [µg/mL] | MCC at 48 h [20] [µg/mL] | also measured
1 | C/C(=N\n1c(-c2ccccc2)nc2ccccc2c1=O)c1ccccc1 | > 20 | > 20 | Not Active | > 0.8 | > 100 | Not Active | Not Active | > 20 | > 100 | > 100 | Not Active | > 0.8 | Not Active | Not Active | > 100 | > 100 | > 20 | > 100 | > 100 | 100 | CC50 ([8]; crfk): 2.6 µg/mL (≈ 7.66 µM); EC50 (Coxsackievirus B4 [13]): > 100 µg/mL; EC50 [17]: > 100 µg/mL; MCC at 48 h [18]: 100 µg/mL; EC50 (Punta Toro virus): > 20 µg/mL; CC50 (MDCK): > 100 µg/mL
2 | Nc1ccn(C[C@@H](CO)OCP(=O)(O)O)c(=O)n1.O.O [CIDOFOVIR] |  |  |  |  |  |  |  |  |  |  |  |  |  |  |  | > 250 |  |  | > 250 |  | 
3 | C/C(=N\n1c(-c2ccccc2)nc2ccccc2c1=O)c1ccc(O)cc1 | > 100 | > 100 | Not Active | > 100 | > 100 | Not Active | Not Active | > 100 | > 100 | > 100 | Not Active | > 100 | Not Active | Not Active | > 100 | > 100 | > 100 | > 100 | > 100 | 100 | CC50 ([8]; crfk): > 100 µg/mL; EC50 (Coxsackievirus B4 [13]): > 100 µg/mL; EC50 [17]: > 100 µg/mL; MCC at 48 h [18]: > 100 µg/mL; EC50 (Punta Toro virus): > 100 µg/mL; CC50 (MDCK): > 100 µg/mL
4 | O=c1c2ccccc2nc(-c2ccccc2)n1/N=C/c1ccc(O)cc1 | > 20 | > 20 | Not Active | > 20 | > 20 | Not Active | Not Active | > 20 | > 20 | 100 | Not Active | > 20 | Not Active | Not Active | > 20 | 100 | > 20 | > 20 | > 20 | 100 | CC50 ([8]; crfk): 59.5 µg/mL (≈ 174 µM); EC50 (Coxsackievirus B4 [13]): > 20 µg/mL; EC50 [17]: > 20 µg/mL; MCC at 48 h [18]: 20 µg/mL; EC50 (Punta Toro virus): > 20 µg/mL; CC50 (MDCK): 10.2 µg/mL (≈ 29.9 µM)
5 | Nc1ncnc2c1ncn2C[C@H](O)CO [(S)-DHPA] | > 250 | > 250 |  |  |  |  |  | > 250 |  | > 250 |  |  |  |  |  |  | > 250 | > 250 |  | > 250 | EC50 (Coxsackievirus B4 [13]): > 250 µg/mL; EC50 [17]: > 250 µg/mL; EC50 (Punta Toro virus): > 250 µg/mL
6 | C/C(=N\n1c(-c2ccccc2)nc2ccccc2c1=O)c1ccc(Cl)cc1 | > 20 |  | Not Active |  |  | Not Active | Not Active | > 20 |  | 100 | Not Active | > 100 | Not Active | Not Active | > 20 | 100 | > 20 | > 20 |  | 100 | 
7 | O=c1[nH]c(=O)n([C@H]2C[C@H](O)[C@@H](CO)O2)cc1/C=C/Br [BRIVUDINE] |  |  |  |  |  |  |  |  | 50 (≈ 150 µM) |  |  |  |  |  |  | > 250 |  |  | > 250 |  | 
8 | NC(=O)c1ncn([C@@H]2O[C@H](CO)[C@@H](O)[C@H]2O)n1 [RIBAVIRIN] |  | > 250 |  |  | > 250 |  |  | > 250 | > 250 | > 250 |  |  |  |  | > 250 | > 250 | > 250 | 22 (≈ 90.1 µM) |  | > 250 | EC50 [17]: 22 µg/mL (≈ 90.1 µM); MCC at 48 h [18]: > 100 µg/mL
9 | Nc1nc2c(ncn2COC(CO)CO)c(=O)[nH]1 [GANCICLOVIR] |  |  |  | > 100 | 0.05 (≈ 0.196 µM) |  |  |  | 0.07 (≈ 0.274 µM) |  |  | 0.8 (≈ 3.13 µM) |  |  | 2 (≈ 7.84 µM) | > 100 |  |  | > 100 |  | CC50 ([8]; CRFK cells, read-out: CC50): > 100 µg/mL
10 | CN(C)c1ccc(/C=N/n2c(-c3ccccc3)nc3ccccc3c2=O)cc1 | > 20 |  | Not Active |  |  | Not Active | Not Active |  |  |  | Not Active | > 100 | Not Active | Not Active | > 20 |  | > 20 |  | > 20 |  | EC50 (Coxsackievirus B4 [13]): > 20 µg/mL
11 | CC(=O)N[C@H]1[C@H](OOP(=O)(O)OP(=O)(O)OC[C@H]2O[C@@H](n3ccc(=O)[nH]c3=O)[C@H](O)[C@@H]2O)O[C@H](CO)[C@@H](O)[C@@H]1O[C@](C)(OP(=O)(O)O)C(=O)O |  |  |  | 11.7 (≈ 14.8 µM) |  |  |  |  |  |  |  | 53.1 (≈ 67.1 µM) |  |  |  |  |  |  |  |  | CC50 ([8]; CRFK cells, read-out: CC50): > 100 µg/mL
12 | N=C(N)NCCC[C@H](N)C(=O)O [ARGININE] |  |  |  | 2.6 (≈ 14.9 µM) |  |  |  |  |  |  |  | 1.6 (≈ 9.18 µM) |  |  |  |  |  |  |  |  | CC50 ([8]; CRFK cells, read-out: CC50): > 100 µg/mL
